Laboratory results from ChEMBL document CHEMBL1121956, “Potential antitumor agents. 37. Organophosphorus derivatives of 9-anilinoacridine” (1982).
pIC50: −log10 of the molar value.

Experiments:
Nucleic Acid = assay: […] association constant for DNA binding to poly (dA.dT); type: nucleic-acid assay
Outline: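 Association constant for binding to the synthetic polynucleotide poly(dA-dT). Measured by a method described in earlier work.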

L1210 = assay: Concentration for inhibiting the growth of L1210 cells by 50% over 3 days was determined; type: functional; conditions: Mus musculus, L1210, 72 h; read-out: ID50 (the source's name)
P388 [1] = assay: Concentration for inhibiting the growth of P-388 cells by 50% over 3 days was determined; type: functional; conditions: Mus musculus, P388, 72 h; read-out: ID50 (the source's name)
Outline: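 Cytotoxicity was measured against cultured murine leukemia cells, P-388 and L1210, over 3 days of continuous drug exposure. Culture and drug-addition conditions follow an earlier report. The value is the drug concentration that inhibits growth by 50% over the 3 days.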

P388 [2] = assay: Percentage increase in life span was measured for P-388 cells […] after intraperitoneal administration of a dose of 110 mg/kg; type: functional; conditions: Mus musculus, P388, ip
Outline: (§1)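 Mice received 10⁶ P-388 leukemia cells ip. Drug in 0.1 mL of 30% aqueous ethanol was injected ip on days 1, 5 and 9. Doses ran from a toxic level downward at 0.67-fold intervals, with 6 mice per group and 20–30 controls. The percentage increase in mean survival time over controls was taken at the optimal dose. ILS below 20% was treated as nonsignificant.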

P388 [3] = assay: Percentage increase in life span was measured for P-388 cells […] after intraperitoneal administration of a dose of 66 mg/kg; type: functional; conditions: Mus musculus, P388, ip; outline: as §1
P388 [4] = assay: Percentage increase in life span was measured for P-388 cells […] after intraperitoneal administration of a dose of 50 mg/kg; type: functional; conditions: Mus musculus, P388, ip; outline: as §1
P388 [5] = assay: animal or person; conditions: Mus musculus, P388, ip
P388 [6] = assay: Percentage increase in life span was measured for P-388 cells […] after intraperitoneal administration of a dose of 30 mg/kg; type: functional; conditions: Mus musculus, P388, ip; outline: as §1
P388 [7] = assay: Percentage increase in life span was measured for P-388 cells […] after intraperitoneal administration of a dose of 150 mg/kg; type: functional; conditions: Mus musculus, P388, ip; outline: as §1
P388 [8] = assay: Percentage increase in life span was measured for P-388 cells […] after intraperitoneal administration of a dose of 190 mg/kg; type: functional; conditions: Mus musculus, P388, ip; outline: as §1
P388 [9] = assay: Percentage increase in life span was measured for P-388 cells […] after intraperitoneal administration of a dose of 125 mg/kg; type: functional; conditions: Mus musculus, P388, ip; outline: as §1
P388 [10] = assay: Percentage increase in life span was measured for P-388 cells […] after intraperitoneal administration of a dose of 33 mg/kg; type: functional; conditions: Mus musculus, P388, ip; outline: as §1
P388 [11] = assay: Percentage increase in life span was measured for P-388 cells […] after intraperitoneal administration of a dose of 8.9 mg/kg; type: functional; conditions: Mus musculus, P388, ip; outline: as §1
P388 [12] = assay: Percentage increase in life span was measured for P-388 cells […] after intraperitoneal administration of a dose of 65 mg/kg; type: functional; conditions: Mus musculus, P388, ip; outline: as §1
P388 [13] = assay: Percentage increase in life span was measured for P-388 cells […] after intraperitoneal administration of a dose of 330 mg/kg; type: functional; conditions: Mus musculus, P388, ip; outline: as §1
P388 [14] = assay: Percentage increase in life span was measured for P-388 cells […] after intraperitoneal administration of a dose of 250 mg/kg; type: functional; conditions: Mus musculus, P388, ip; outline: as §1

Structure (SMILES) | Log K (Nucleic Acid) | pIC50 (L1210) | pIC50 (P388 [1]) | other results
CCOP(=O)(Nc1ccc(Nc2c3ccccc3nc3ccccc23)cc1)OCC | 6.47 | 6.64 | 6.70 | ILS at 110 mg/kg (P388 [2]): 28%
CS(=O)(=O)Nc1cccc(Nc2c3ccccc3nc3ccccc23)c1 | – | 6.96 | 7.05 | ILS at 66 mg/kg (P388 [3]): 53%
CN(C)P(=O)(Nc1ccc(Nc2c3ccccc3nc3ccccc23)cc1)N(C)C | 6.08 | 5.82 | 5.89 | ILS at 50 mg/kg (P388 [4]): 29%
O=P1(Nc2ccc(Nc3c4ccccc4nc4ccccc34)cc2)NCCCO1 (stereo unspecified) | 6.58 | 6.10 | 6.35 | ILS at 50 mg/kg (P388 [4]): 9%
COc1cc(NS(C)(=O)=O)ccc1Nc1c2ccccc2nc2ccccc12 [AMSACRINE] | 5.57 | – | 7.52 | ILS at 13.3 mg/kg (P388 [5]): 78%
CC(=O)Nc1ccc(Nc2c3ccccc3nc3ccccc23)cc1 | – | 7.00 | 7.27 | ILS at 30 mg/kg (P388 [6]): 57%
CS(=O)(=O)Nc1ccc(Nc2c3ccccc3nc3ccccc23)cc1 | – | 7.46 | 7.40 | ILS at 150 mg/kg (P388 [7]): 93%
O=P1(Nc2ccc(Nc3c4ccccc4nc4ccccc34)cc2)OCCCO1 | 6.78 | 6.96 | 7.30 | ILS at 30 mg/kg (P388 [6]): 47%
COC(=O)Nc1ccc(Nc2c3ccccc3nc3ccccc23)cc1 | – | 7.22 | 7.59 | ILS at 30 mg/kg (P388 [6]): 98%
NP(=O)(O)Nc1ccc(Nc2c3ccccc3nc3ccccc23)cc1 | 4.83 | 5.74 | 5.55 | –
CNP(=O)(NC)Nc1ccc(Nc2c3ccccc3nc3ccccc23)cc1 | 6.84 | 5.60 | 5.70 | ILS at 50 mg/kg (P388 [4]): 11%
COP(=O)(NC(=O)c1ccc(Nc2c3ccccc3nc3ccccc23)cc1)OC | 5.56 | < 7.46 | 5.32 | ILS at 190 mg/kg (P388 [8]): 12%
COP(=O)(Cc1ccc(Nc2c3ccccc3nc3ccccc23)cc1)OC | 5.67 | 6.17 | 5.85 | ILS at 125 mg/kg (P388 [9]): 2%
COP(=O)(Nc1ccc(Nc2c3ccccc3nc3ccccc23)cc1)OC | 6.26 | 7.82 | 8.00 | ILS at 33 mg/kg (P388 [10]): 74%
CNC(=O)Nc1ccc(Nc2c3ccccc3nc3ccccc23)cc1 | – | 7.00 | 7.07 | ILS at 30 mg/kg (P388 [6]): 53%
COc1cc(NP(=O)(OC)OC)ccc1Nc1c2ccccc2nc2ccccc12 | 5.64 | 7.15 | 7.44 | ILS at 8.9 mg/kg (P388 [11]): 67%
COP(=O)(O)Nc1ccc(Nc2c3ccccc3nc3ccccc23)cc1 | 5.37 | 5.70 | 5.40 | –
CP(C)(=O)Nc1ccc(Nc2c3ccccc3nc3ccccc23)cc1 | 6.81 | 5.89 | 6.00 | ILS at 65 mg/kg (P388 [12]): 18%
O=P1(Nc2ccc(Nc3c4ccccc4nc4ccccc34)cc2)OCCO1 | 6.52 | 6.74 | 6.96 | ILS at 30 mg/kg (P388 [6]): 54%
CS(=O)(=O)Cc1ccc(Nc2c3ccccc3nc3ccccc23)cc1 | 5.76 | 6.60 | 6.57 | ILS at 330 mg/kg (P388 [13]): 49%
COP(=O)(Nc1cccc(Nc2c3ccccc3nc3ccccc23)c1)OC | 5.66 | 5.74 | 5.85 | ILS at 250 mg/kg (P388 [14]): 34%
